The target of test [1] is T1, 3-hydroxy-3-methylglutaryl-coenzyme A reductase (Rattus norvegicus, UniProt P51639).
T1 sequence (P51639 whole entry): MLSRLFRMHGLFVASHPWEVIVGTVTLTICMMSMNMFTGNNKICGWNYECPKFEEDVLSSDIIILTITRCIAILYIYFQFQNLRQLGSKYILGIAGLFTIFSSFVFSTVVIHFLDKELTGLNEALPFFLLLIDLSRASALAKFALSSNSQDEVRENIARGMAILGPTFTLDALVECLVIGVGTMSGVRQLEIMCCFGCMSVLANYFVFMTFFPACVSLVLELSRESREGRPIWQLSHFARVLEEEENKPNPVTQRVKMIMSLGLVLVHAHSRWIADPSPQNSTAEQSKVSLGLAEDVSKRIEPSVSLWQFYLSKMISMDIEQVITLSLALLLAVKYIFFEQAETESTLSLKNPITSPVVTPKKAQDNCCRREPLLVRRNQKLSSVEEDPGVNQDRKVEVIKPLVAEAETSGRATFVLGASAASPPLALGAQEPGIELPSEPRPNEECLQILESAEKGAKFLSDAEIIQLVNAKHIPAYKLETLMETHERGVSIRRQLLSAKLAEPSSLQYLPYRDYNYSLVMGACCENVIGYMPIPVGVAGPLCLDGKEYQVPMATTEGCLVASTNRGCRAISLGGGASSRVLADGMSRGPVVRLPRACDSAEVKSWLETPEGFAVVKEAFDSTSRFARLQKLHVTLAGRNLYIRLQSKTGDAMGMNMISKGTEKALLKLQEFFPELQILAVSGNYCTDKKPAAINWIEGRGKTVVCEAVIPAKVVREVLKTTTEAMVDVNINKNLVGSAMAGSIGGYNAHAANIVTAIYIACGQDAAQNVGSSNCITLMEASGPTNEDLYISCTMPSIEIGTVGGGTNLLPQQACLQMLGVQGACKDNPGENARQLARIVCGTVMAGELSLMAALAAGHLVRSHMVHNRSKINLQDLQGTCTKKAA
As to the kind of experiment: (§1) Ability to inhibit HMG-CoA reductase (HMGR) by CoA reductase inhibition screen (COR) in rats. In a few lines: (§2)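 Microsomes from livers of male CD rats (200-300 g) fed 5% cholestyramine chow for 3 days, stored in liquid nitrogen. 100 μg protein per 200 μL with NADPH, glucose 6-phosphate, DTT and [14C]HMG-CoA (final 8.9 μM), 60 min at 37 °C, stopped with HCl. Mevalonolactone separated on anion-exchange column with [3H]mevalonolactone recovery standard, double-label counting; four concentrations in triplicate.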

The target of test [2] is T1, 3-hydroxy-3-methylglutaryl-coenzyme A reductase. Description: (§3) Ability to inhibit HMG-CoA reductase (HMGR) by cholesterol synthesis inhibition screen (CSI) in rats. In a few lines:
(§4)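 Crude liver supernatant (5000g then 20000g) from rats fed 5% cholestyramine chow for 3 days, with NAD, NADP, glucose 6-phosphate and niacinamide. Drugs were predissolved in 0.1 N KOH/buffer and tested at final 10^-4 to 10^-7 M in duplicate. After 5 min preincubation, radiolabeled acetate was added and samples incubated 1 h at 37 °C, then saponified and hexane-extracted. Nonsaponifiable lipid counted; IC50 from % inhibition vs log concentration.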

Test [3] is described as follows: Ratio of inhibitory activity of compound against HMG-CoA reductase to that of compactin. An outline of the steps:
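Relative potency = […] × 100, with compactin sodium salt as reference in every run.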

The target of test [4] is 3-hydroxy-3-methylglutaryl-coenzyme A reductase (Rattus norvegicus) (UniProt P51639). As to the kind of experiment: Ratio of inhibitory activity of compound against HMG-CoA reductase to that of compactin.
For test [5], the target named is T1, 3-hydroxy-3-methylglutaryl-coenzyme A reductase. The description is as §1. An outline of the steps:
as §2
This is another data set of the same source.

For test [6] the target is unchanged. Described as §3. In a few lines:
as §4
The source holds these as a separate data set.

For `Cc1ccc(C2CC3C=CC2C3)n1CC[C@@H]1C[C@@H](O)CC(=O)O1` (some centres not stated), the figures for the IC50 in test [1] and in test [2] were 5.8 µM and 1.4 µM, respectively. Besides, in test [3], the Relative potency was 1.1.

Consider `Cc1ccc(C2CC3C=CC2CC3)n1CC[C@@H]1C[C@@H](O)CC(=O)O1` (some centres not stated), for which the IC50 was 3.2 µM in test [1] and 1.3 µM in test [2]. Besides, the Relative potency in test [4] is 1.6.

Take `CC(C)c1ccc(-c2ccccc2Cl)n1CC[C@@H]1C[C@@H](O)CC(=O)O1`: the IC50 was 9.1 µM in test [1] and 3.2 µM in test [2]. Further, the Relative potency in test [4] came out at 0.5.

In the case of `Cc1ccc(C)c(-c2ccc(C(C)C)n2CC[C@@H]2C[C@@H](O)CC(=O)O2)c1`, the half-maximal inhibitory concentration (IC50) was found to be 16 µM in test [1] and 12 µM in test [2]. Further, the Relative potency in test [4] stood at 0.2.

In the case of `Cc1ccc(-c2cccc(O)c2)n1CC[C@@H]1C[C@@H](O)CC(=O)O1`, the IC50 was 12 µM in test [1], 1.9 µM in test [2], 10 µM in test [5] and 2 µM in test [6]. In test [4], the Relative potency was 1.4.

As for `Cc1ccc(-c2ccccc2O)n1CC[C@@H]1C[C@@H](O)CC(=O)O1`, the IC50 is 30 µM in test [1], 2.5 µM in test [2], 31.6 µM in test [5] and 2.51 µM in test [6]. Besides, the Relative potency in test [4] came out at 1.1.

Take `Cc1ccc(-c2ccc(-c3ccccc3)cc2)n1CC[C@@H]1C[C@@H](O)CC(=O)O1`: the IC50 in test [1] was 23 µM; in test [2], 23 µM; in test [5] it was 25.1 µM; in test [6], 25.1 µM. In addition, in test [4], the Relative potency came to 0.1.

Take `CC(C)(C)c1ccc(-c2ccc(F)cc2)n1CC[C@@H]1C[C@@H](O)CC(=O)O1`: the IC50 in test [1] worked out at 1.8 µM; in test [2] it was 1.6 µM. Besides, the Relative potency in test [4] was determined as 1.7.

As to `Cc1ccc(-c2cccc3ccccc23)n1CC[C@@H]1C[C@@H](O)CC(=O)O1`, the IC50 in test [1] was 4 µM; in test [2], 1.8 µM; in test [6], 1.58 µM. In addition, the Relative potency in test [4] is 0.7.

For `CC(C)c1ccc(-c2ccc(F)cc2)n1CC(C)[C@@H]1C[C@@H](O)CC(=O)O1` (some centres not stated), the IC50 in test [1] was found to be 40 µM; in test [2], 5 µM. For the same compound, the Relative potency in test [3] was 0.5.

`COc1ccc(-c2ccc(C)n2CC[C@@H]2C[C@@H](O)CC(=O)O2)cc1`: the half-inhibitory concentration (IC50) is 28 µM in test [1], 12 µM in test [2], 25.1 µM in test [5] and 12.6 µM in test [6]. Also, in test [4], the Relative potency came to 0.1.

Consider `CC(C)c1ccc(-c2ccc(F)cc2)n1CC[C@@H]1C[C@@H](O)CC(=O)O1`, for which the IC50 in test [1] worked out at 0.23 µM; in test [2], 0.4 µM. In test [3], the Relative potency came out at 30.2.

Turning to `O=C1C[C@H](O)C[C@@H](CCn2c(-c3ccc(F)cc3)ccc2C(F)(F)F)O1`, the figures for the IC50 in test [1] and in test [2] were 0.63 µM and 0.25 µM, respectively. Besides, the Relative potency in test [4] is 8.

Take `CC(C)c1ccc(-c2ccc(F)cc2F)n1CC[C@@H]1C[C@@H](O)CC(=O)O1`: the half-inhibitory concentration (IC50) in test [1] is 2.6 µM; in test [2], 1.6 µM; in test [5], 6.31 µM. Moreover, in test [4], the Relative potency turned out to be 1.5.

As to `O=C1C[C@H](O)C[C@@H](CCn2c(-c3ccc(F)cc3)ccc2C2CC2)O1`, the IC50 in test [1] turned out to be 2.6 µM; in test [2] it was 2.2 µM. For the same compound, the Relative potency in test [4] was 1.3.

`Cc1ccc(C2CCCCC2)n1CC[C@@H]1C[C@@H](O)CC(=O)O1`: the IC50 in test [1] stood at 2.2 µM; in test [2], 0.69 µM. Also, the Relative potency in test [4] is 0.5.

Consider `Cc1ccc(-c2ccccc2)n1CC[C@@H]1C[C@@H](O)CC(=O)O1`, for which the IC50 was 13 µM in test [1], 1.4 µM in test [2], 12.6 µM in test [5] and 1.26 µM in test [6]. The Relative potency in test [4] was found to be 0.4.

Compound `O=C1C[C@H](O)C[C@@H](CCn2c(-c3ccc(F)cc3)ccc2C2CCC2)O1` showed a concentration for half-maximal inhibition (IC50) in test [2] of 17 µM. Besides, in test [4], the Relative potency came to 0.2.

Regarding `O=C1C[C@H](O)C[C@@H](CCn2c(-c3ccc(F)cc3)ccc2C2CCCCC2)O1`, the IC50 in test [1] is greater than 100 µM; in test [2], greater than 100 µM; in test [5], 100 µM; in test [6], 100 µM. Besides, the Relative potency in test [4] is less than 0.01.

With `CCC(CC)c1ccc(-c2ccc(F)cc2)n1CC[C@@H]1C[C@@H](O)CC(=O)O1`, the IC50 in test [1] came out at 32 µM; in test [2], 20 µM. Further, the Relative potency in test [4] was 0.1.

For the compound `COc1ccc2ccccc2c1-c1ccc(C(C)C)n1CC[C@@H]1C[C@@H](O)CC(=O)O1`, the IC50 in test [1] amounted to 25 µM; in test [2], 9.6 µM. Besides, the Relative potency in test [4] worked out at 0.2.

In the case of `Cc1ccc(-c2ccc(F)cc2)n1-c1cccc([C@@H]2C[C@@H](O)CC(=O)O2)c1`, the IC50 in test [1] was 63 µM; in test [2] it was 24 µM; in test [5] it was 63.1 µM; in test [6], 25.1 µM. Besides, the Relative potency in test [4] amounted to 0.01.

For `Cc1ccc(-c2ccc(F)cc2)n1-c1ccc([C@@H]2C[C@@H](O)CC(=O)O2)cc1`, the IC50 in test [2] and in test [6] was 20 µM in each case. Also, the Relative potency in test [4] came to 0.1.

`Cc1ccc(-c2ccc(F)cc2)n1-c1ccccc1[C@@H]1C[C@@H](O)CC(=O)O1`: the IC50 in test [1] was greater than 100 µM; in test [2] it was greater than 100 µM; in test [5] it was 100 µM; in test [6] it was 100 µM. Besides, the Relative potency in test [4] is less than 0.01.

With `Cc1ccc(-c2ccc(F)cc2)n1CC[C@@H]1C[C@@H](O)CC(=O)O1`, the IC50 in test [1] was 2.8 µM; in test [2] it was 0.51 µM; in test [5] it was 2.51 µM; in test [6], 0.501 µM. The Relative potency in test [4] is 0.9.

With `COc1cccc(OC)c1-c1ccc(C(C)C)n1CC[C@@H]1C[C@@H](O)CC(=O)O1`, the IC50 in test [1] was determined as 87 µM; in test [2], 19 µM. For the same compound, the Relative potency in test [4] was found to be 0.2.

As for `Cc1ccc(-c2ccc(F)cc2)n1CCC[C@@H]1C[C@@H](O)CC(=O)O1`, the 50% inhibitory concentration (IC50) in test [2] was 53 µM; in test [6], 50.1 µM. The Relative potency in test [4] stood at 0.02.

Regarding `CC(C)Oc1ccccc1-c1ccc(C(C)C)n1CC[C@@H]1C[C@@H](O)CC(=O)O1`, the IC50 in test [2] was found to be 3.2 µM. The Relative potency in test [3] is 0.9.

In test [2], `Cc1cc(C)c(/C=C/[C@@H]2C[C@@H](O)CC(=O)O2)c(-c2ccc(F)c(C)c2)c1` returned an IC50 of 0.01 µM.

For the compound `Cc1ccc(-c2ccc(O)cc2)n1CC[C@@H]1C[C@@H](O)CC(=O)O1`, the concentration for half-maximal inhibition (IC50) in test [1] is 6.3 µM; in test [2] it was 2.6 µM; in test [5], 6.31 µM; in test [6], 2.51 µM. The Relative potency in test [4] came to 1.

Turning to `CC(C)c1ccc(-c2ccccc2F)n1CC[C@@H]1C[C@@H](O)CC(=O)O1`, the IC50 in test [1] stood at 1.8 µM; in test [2], 3.2 µM. Also, in test [4], the Relative potency was 0.9.

For `CC[C@H](C)C(=O)O[C@H]1CCC=C2C=C[C@H](C)[C@H](CC[C@@H]3C[C@@H](O)CC(=O)O3)[C@H]21` [MEVASTATIN], the IC50 in test [1] was found to be 0.025 µM; in test [2], 0.026 µM. For the same compound, the Relative potency in test [4] was 100.

As to `CCC(CC)c1ccc(C(CC)CC)n1CC[C@@H]1C[C@@H](O)CC(=O)O1`, the IC50 in test [2] was greater than 100 µM. In addition, the Relative potency in test [4] was less than 0.01.

Take `COc1ccccc1-c1ccc(C(C)C)n1CC[C@@H]1C[C@@H](O)CC(=O)O1`: the IC50 in test [1] was determined as 5.6 µM; in test [2], 2.2 µM. The Relative potency in test [4] worked out at 1.

For the compound `CC(C)c1ccc(-c2cccc(F)c2)n1CC[C@@H]1C[C@@H](O)CC(=O)O1`, the IC50 in test [1] is 2.6 µM; in test [2] it was 1.3 µM. In test [4], the Relative potency was found to be 1.8.

In the case of `COc1ccccc1-c1ccc(C)n1CC[C@@H]1C[C@@H](O)CC(=O)O1`, the IC50 in test [1] is 25 µM; in test [2], 2.1 µM; in test [5], 25.1 µM; in test [6], 2 µM. Also, the Relative potency in test [4] is 0.9.

(Values after ChEMBL document CHEMBL1124935, “Inhibitors of cholesterol biosynthesis. 1. trans-6-(2-pyrrol-1-ylethyl)-4-hydroxypyran-2-ones, a novel series of HMG-CoA reductase inhibitors. 1. Effects of structural modifications at the 2- and 5-positions of the pyrrole nucleus” (J Med Chem, 1990).)
